From ChEMBL document CHEMBL3804820, “2-hydroxyisoquinoline-1,3(2H,4H)-diones (HIDs) as human immunodeficiency virus type 1 integrase inhibitors: Influence of the alkylcarboxamide substitution of position 4” (Eur J Med Chem, 2016)
Activity calls are given as the source filed them. The calls are words filed in the database; no cut-off is given here.

Columns and labels:
[1] = molecular target: T1, hERG (KCNH2) (Homo sapiens, UniProt Q12809); assay: in vitro; settings: CHO-K1 cells expressing human ERG
[2] = tested on: Human immunodeficiency virus 1; assay: Antiviral activity against HIV1 3B infected in human MT4 cells at 50 to 100 times antiviral EC50 added 1 to 25 hrs post infection assessed as time required for loss of inhibition of viral replication measured at 30 hrs post infection by p24 ELISA method; type: functional
[3] = Cytotoxicity against human HepG2 cells assessed as reduction in cell number at 30 uM after 72 hrs by fluorescent image analysis relative to untreated control; type: cell-based; settings: read-out: INH
How it was run: (§1)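 Contract in vitro cytotoxicity panel covering cell number, intracellular free calcium, nuclear size, membrane permeability and mitochondrial membrane potential. Compounds tested at 1.0, 30.0 and 100.0 µM; values are percentage change versus untreated control, and IC50 where derived.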

[4] = molecular target: CYP2C9 (Homo sapiens, UniProt P11712); assay: Inhibition of human recombinant CYP2C9 using MFC as substrate at 10 uM incubated for 40 mins by fluorimetry relative to control; type: ADME; settings: recombinant CYP2C9, probe MFC
How it was run: (§2)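 Recombinant CYP isoforms, each with its fluorogenic substrate: CYP1A2 and CYP2C19 with CEC, CYP2C9 and CYP2D6 with MFC, CYP3A4 with BFC. Read as percentage inhibition of control, standard contract assays.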

[5] = Cytotoxicity against human HepG2 cells assessed as reduction in nuclear size at 1 uM after 72 hrs by fluorescent image analysis relative to untreated control; type: cell-based; settings: read-out: INH
How it was run: as §1

[6] = Cytotoxicity against human HepG2 cells assessed as reduction in mitochondrial membrane potential at 30 uM after 72 hrs by fluorescent image analysis relative to untreated control; type: cell-based; settings: read-out: INH
How it was run: as §1

[7] = molecular target: CYP2D6 (Homo sapiens, UniProt P10635); assay: Inhibition of human recombinant CYP2D6 using MFC as substrate at 10 uM incubated for 40 mins by fluorimetry relative to control; type: ADME; settings: recombinant CYP2D6, probe MFC
How it was run: as §2

[8] = tested on: Human immunodeficiency virus 1; assay: Selectivity ratio of EC50 for raltegravir resistant HIV1 harboring integrase G140S/Q148H double mutant infected in human MT4 cells to EC50 for wild type HIV1 infected in human MT4 cells; type: functional
How it was run: (§3)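 MT-4 cells were infected with 100–300 CCID₅₀ of virus stock (titrated in MT-4 cells) in the presence of 5-fold serial drug dilutions. EC₅₀ is the concentration giving 50% protection against virus-induced cytopathic effect, read by MTT reduction (MT-4/MTT assay). The value is the fold-change in EC₅₀ for each mutant strain relative to the wild-type HIV-1 strain.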

[9] = tested on: Human immunodeficiency virus 1; assay: Selectivity ratio of EC50 for raltegravir resistant HIV1 harboring integrase Q148H mutant infected in human MT4 cells to EC50 for wild type HIV1 infected in human MT4 cells; type: functional
How it was run: as §3

[10] = tested on: HepG2; assay: Cytotoxicity against human HepG2 cells assessed as increase in intracellular free calcium level at 30 uM after 72 hrs by fluorescent image analysis relative to untreated control; type: cell-based; settings: hepg2, 72 h
How it was run: as §1

[11] = Cytotoxicity against human HepG2 cells assessed as reduction in mitochondrial membrane potential at 1 uM after 72 hrs by fluorescent image analysis relative to untreated control; type: cell-based; settings: read-out: INH
How it was run: as §1

[12] = tested on: MDCK-II; assay: Inhibition of human P-gp expressed in MDCK2-MDR1 cells assessed as reduction in calcien-AM efflux at 100 uM incubated for 20 mins by fluorimetry relative to control; type: cell-based
How it was run: (§4)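 P-gp efflux inhibition in MDR1-MDCKII cells with calcein AM substrate, tested up to 100.0 µM. Read as percentage inhibition of control.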

[13] = tested on: MDCK-II; assay: Inhibition of human P-gp expressed in MDCK2-MDR1 cells assessed as reduction in calcien-AM efflux at 1 uM incubated for 20 mins by fluorimetry relative to control; type: cell-based
How it was run: as §4

[14] = Cytotoxicity against human HepG2 cells assessed as reduction in cell number at 100 uM after 72 hrs by fluorescent image analysis relative to untreated control; type: cell-based; settings: read-out: INH
How it was run: as §1

[15] = tested on: Human immunodeficiency virus 1; assay: Selectivity ratio of EC50 for raltegravir resistant HIV1 harboring integrase N155H mutant infected in human MT4 cells to EC50 for wild type HIV1 infected in human MT4 cells; type: functional
How it was run: as §3

[16] = tested on: HepG2; assay: Cytotoxicity against human HepG2 cells assessed as increase in intracellular free calcium level at 1 uM after 72 hrs by fluorescent image analysis relative to untreated control; type: cell-based; settings: hepg2, 72 h
How it was run: as §1

[17] = tested on: HepG2; assay: Cytotoxicity against human HepG2 cells assessed as increase in membrane permeability at 100 uM after 72 hrs by fluorescent image analysis relative to untreated control; type: cell-based; settings: hepg2, 72 h
[18] = molecular target: T2, CYP1A2 (Homo sapiens, UniProt P05177); assay: Inhibition of human recombinant CYP1A2 using CEC as substrate at 10 uM incubated for 30 mins by fluorimetry relative to control; type: ADME; settings: recombinant CYP1A2, probe CEC
T2 sequence (P05177 whole entry): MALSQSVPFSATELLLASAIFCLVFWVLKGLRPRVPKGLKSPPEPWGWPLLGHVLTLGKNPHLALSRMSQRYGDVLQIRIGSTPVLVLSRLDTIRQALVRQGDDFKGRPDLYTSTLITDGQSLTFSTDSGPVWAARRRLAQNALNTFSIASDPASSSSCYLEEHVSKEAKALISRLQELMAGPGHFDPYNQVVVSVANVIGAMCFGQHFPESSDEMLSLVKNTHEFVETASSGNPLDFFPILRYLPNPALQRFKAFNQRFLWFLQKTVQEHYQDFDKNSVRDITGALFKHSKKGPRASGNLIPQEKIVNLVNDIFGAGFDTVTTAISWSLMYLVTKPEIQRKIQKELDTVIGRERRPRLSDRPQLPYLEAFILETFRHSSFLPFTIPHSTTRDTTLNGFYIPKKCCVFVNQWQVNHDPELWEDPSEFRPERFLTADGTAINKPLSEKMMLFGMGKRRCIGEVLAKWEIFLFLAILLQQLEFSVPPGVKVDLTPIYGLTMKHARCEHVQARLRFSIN
How it was run: as §2

[19] = molecular target: CYP3A4 (Homo sapiens, UniProt P08684); assay: Inhibition of human recombinant CYP3A4 using BFC as substrate at 10 uM incubated for 30 mins by fluorimetry relative to control; type: ADME; settings: recombinant CYP3A4, probe BFC
How it was run: as §2

[20] = tested on: MDCK-II; assay: Inhibition of human P-gp expressed in MDCK2-MDR1 cells assessed as reduction in calcien-AM efflux at 30 uM incubated for 20 mins by fluorimetry relative to control; type: cell-based
How it was run: as §4

[21] = molecular target: CYP2C19 (Homo sapiens, UniProt P33261); assay: Inhibition of human recombinant CYP2C19 using CEC as substrate at 10 uM incubated for 50 mins by fluorimetry relative to control; type: ADME; settings: recombinant CYP2C19, probe CEC
How it was run: as §2

[22] = Cytotoxicity against human HepG2 cells assessed as reduction in cell number at 1 uM after 72 hrs by fluorescent image analysis relative to untreated control; type: cell-based; settings: read-out: INH
How it was run: as §1

[23] = molecular target: T1, hERG (KCNH2); assay: in vitro; settings: CHO-K1 cells expressing human ERG; remark: listed apart in the source
[24] = Cytotoxicity against human HepG2 cells assessed as reduction in mitochondrial membrane potential at 100 uM after 72 hrs by fluorescent image analysis relative to untreated control; type: cell-based; settings: read-out: INH
How it was run: as §1

[25] = tested on: HepG2; assay: Cytotoxicity against human HepG2 cells assessed as increase in intracellular free calcium level at 100 uM after 72 hrs by fluorescent image analysis relative to untreated control; type: cell-based; settings: hepg2, 72 h
How it was run: as §1

[26] = Cytotoxicity against human HepG2 cells assessed as reduction in nuclear size at 30 uM after 72 hrs by fluorescent image analysis relative to untreated control; type: cell-based; settings: read-out: INH
How it was run: as §1

[27] = Cytotoxicity against human HepG2 cells assessed as reduction in nuclear size at 100 uM after 72 hrs by fluorescent image analysis relative to untreated control; type: cell-based; settings: read-out: INH
How it was run: as §1

[28] = tested on: HepG2; assay: Cytotoxicity against human HepG2 cells assessed as increase in membrane permeability at 1 uM after 72 hrs by fluorescent image analysis relative to untreated control; type: cell-based; settings: hepg2, 72 h
[29] = molecular target: T1, hERG (KCNH2); assay: in vitro; settings: CHO-K1 cells expressing human ERG; remark: listed apart in the source
[30] = tested on: HepG2; assay: Cytotoxicity against human HepG2 cells assessed as increase in membrane permeability at 30 uM after 72 hrs by fluorescent image analysis relative to untreated control; type: cell-based; settings: hepg2, 72 h

T1 sequence (Q12809 whole entry): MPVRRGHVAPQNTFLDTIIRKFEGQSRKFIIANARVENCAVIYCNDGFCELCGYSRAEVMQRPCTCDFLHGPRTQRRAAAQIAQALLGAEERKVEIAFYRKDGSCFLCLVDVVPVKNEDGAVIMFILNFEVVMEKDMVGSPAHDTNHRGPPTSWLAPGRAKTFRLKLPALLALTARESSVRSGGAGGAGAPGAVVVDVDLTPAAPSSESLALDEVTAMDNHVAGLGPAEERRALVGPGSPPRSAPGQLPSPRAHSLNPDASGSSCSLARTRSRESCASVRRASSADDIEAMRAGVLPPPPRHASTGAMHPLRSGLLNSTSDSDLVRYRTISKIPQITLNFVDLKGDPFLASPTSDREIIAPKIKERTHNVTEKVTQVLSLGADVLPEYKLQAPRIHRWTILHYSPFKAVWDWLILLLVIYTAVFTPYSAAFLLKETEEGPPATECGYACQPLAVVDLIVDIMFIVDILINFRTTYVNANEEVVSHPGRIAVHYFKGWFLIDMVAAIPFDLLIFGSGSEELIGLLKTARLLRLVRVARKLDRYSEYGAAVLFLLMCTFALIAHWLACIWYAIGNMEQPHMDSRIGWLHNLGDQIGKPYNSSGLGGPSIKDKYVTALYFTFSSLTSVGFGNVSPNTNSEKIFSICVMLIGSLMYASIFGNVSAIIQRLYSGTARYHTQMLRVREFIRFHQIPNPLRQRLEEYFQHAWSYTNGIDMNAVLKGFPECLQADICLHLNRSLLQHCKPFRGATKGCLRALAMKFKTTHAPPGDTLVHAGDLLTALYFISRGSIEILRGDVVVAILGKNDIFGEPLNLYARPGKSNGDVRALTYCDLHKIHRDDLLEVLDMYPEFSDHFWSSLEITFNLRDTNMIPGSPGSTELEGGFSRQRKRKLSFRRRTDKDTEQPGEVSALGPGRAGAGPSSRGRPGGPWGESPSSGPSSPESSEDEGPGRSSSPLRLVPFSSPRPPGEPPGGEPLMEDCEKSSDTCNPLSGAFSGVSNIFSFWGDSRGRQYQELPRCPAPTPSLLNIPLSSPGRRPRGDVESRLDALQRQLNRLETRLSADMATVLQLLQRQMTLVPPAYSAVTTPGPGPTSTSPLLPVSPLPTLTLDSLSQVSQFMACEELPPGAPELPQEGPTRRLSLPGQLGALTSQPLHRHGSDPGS
Sequence of CYP2D6 (P10635 whole entry): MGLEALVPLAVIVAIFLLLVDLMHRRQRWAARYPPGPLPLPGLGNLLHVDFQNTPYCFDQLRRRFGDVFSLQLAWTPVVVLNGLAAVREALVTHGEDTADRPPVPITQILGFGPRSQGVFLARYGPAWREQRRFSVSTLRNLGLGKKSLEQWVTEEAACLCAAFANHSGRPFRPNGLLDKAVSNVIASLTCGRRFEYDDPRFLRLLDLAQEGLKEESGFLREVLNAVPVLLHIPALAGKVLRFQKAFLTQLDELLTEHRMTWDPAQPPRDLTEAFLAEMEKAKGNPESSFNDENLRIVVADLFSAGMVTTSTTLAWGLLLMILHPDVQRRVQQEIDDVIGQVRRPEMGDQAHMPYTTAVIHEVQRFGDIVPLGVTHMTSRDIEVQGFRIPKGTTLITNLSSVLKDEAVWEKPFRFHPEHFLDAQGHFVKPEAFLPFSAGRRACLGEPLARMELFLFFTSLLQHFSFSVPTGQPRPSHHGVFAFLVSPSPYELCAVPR
Sequence of CYP2C9 (P11712 whole entry, canonical isoform): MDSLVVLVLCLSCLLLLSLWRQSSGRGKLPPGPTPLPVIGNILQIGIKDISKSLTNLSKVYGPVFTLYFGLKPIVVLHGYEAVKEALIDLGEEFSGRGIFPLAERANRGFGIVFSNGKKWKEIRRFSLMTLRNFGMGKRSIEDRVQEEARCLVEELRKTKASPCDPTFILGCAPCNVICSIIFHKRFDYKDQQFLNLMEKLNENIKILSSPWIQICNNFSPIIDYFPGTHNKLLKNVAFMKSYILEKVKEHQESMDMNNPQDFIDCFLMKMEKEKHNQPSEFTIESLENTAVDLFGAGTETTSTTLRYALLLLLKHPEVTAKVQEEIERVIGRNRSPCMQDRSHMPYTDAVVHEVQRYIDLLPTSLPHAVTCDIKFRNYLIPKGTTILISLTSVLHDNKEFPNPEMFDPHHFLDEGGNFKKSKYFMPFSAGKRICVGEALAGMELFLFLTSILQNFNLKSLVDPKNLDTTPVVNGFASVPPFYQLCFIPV
Sequence of CYP2C19 (P33261 whole entry): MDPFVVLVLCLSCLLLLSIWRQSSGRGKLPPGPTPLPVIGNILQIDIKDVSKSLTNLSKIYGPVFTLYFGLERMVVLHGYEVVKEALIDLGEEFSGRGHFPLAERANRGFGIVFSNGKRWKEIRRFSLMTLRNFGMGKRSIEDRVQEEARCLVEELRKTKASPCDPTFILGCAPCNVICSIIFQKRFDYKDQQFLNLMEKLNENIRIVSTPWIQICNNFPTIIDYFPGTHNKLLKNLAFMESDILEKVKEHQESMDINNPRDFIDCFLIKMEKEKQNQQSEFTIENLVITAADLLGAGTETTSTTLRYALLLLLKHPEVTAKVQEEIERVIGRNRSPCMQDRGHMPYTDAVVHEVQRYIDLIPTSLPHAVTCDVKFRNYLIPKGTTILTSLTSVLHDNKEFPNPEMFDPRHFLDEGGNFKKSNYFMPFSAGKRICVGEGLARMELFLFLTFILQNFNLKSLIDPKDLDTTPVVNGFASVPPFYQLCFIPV
Sequence of CYP3A4 (P08684 whole entry): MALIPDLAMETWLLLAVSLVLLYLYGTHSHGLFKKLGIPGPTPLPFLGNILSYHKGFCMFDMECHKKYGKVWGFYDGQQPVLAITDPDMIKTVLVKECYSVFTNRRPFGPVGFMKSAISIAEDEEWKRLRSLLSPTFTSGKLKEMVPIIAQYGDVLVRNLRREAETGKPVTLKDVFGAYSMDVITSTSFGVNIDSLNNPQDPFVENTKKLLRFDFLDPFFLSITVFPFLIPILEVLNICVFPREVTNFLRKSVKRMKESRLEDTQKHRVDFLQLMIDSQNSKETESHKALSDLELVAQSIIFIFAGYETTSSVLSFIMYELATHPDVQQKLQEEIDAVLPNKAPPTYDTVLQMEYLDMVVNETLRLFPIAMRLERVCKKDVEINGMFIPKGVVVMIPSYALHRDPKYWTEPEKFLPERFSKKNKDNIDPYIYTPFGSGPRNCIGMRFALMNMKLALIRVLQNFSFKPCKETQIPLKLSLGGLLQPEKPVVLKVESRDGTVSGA

With O=C(NCc1ccc(F)cc1)C1C(=O)N(O)C(=O)c2ccccc21 (stereo not given) the inhibition at 5 min, 0.1 µM [1] was 3.4%, the Activity [2] was “Active” and the cytotoxicity at 72 h, 30 µM [3] was 25.7%. The inhibition at 40 min, 10 µM [4] was 6.4%, the cytotoxicity at 72 h, 1 µM [5] was -1% and the cytotoxicity at 72 h, 30 µM [6] was -21.2%. The inhibition at 40 min, 10 µM [7] was 6.6%, the “Ratio EC50” value [8] was 1 and the “Ratio EC50” value [9] was 1. It also gave an Activity [10] of 9.6%, a cytotoxicity at 72 h, 1 µM [11] of 11.8% and an inhibition [12] of -3.7%. For the same compound, the inhibition [13] was -5.4%, the cytotoxicity at 72 h, 100 µM [14] was 16% and the “Ratio EC50” value [15] was 1. For the same compound, the Activity [16] was -1.7%, the Activity [17] was 41.2% and the inhibition at 0.5 h, 10 µM [18] was 5.2%. It also gave an inhibition at 0.5 h, 10 µM [19] of 35.9%, an inhibition [20] of -4% and an inhibition at 50 min, 10 µM [21] of 18%. For the same compound, the cytotoxicity at 72 h, 1 µM [22] was -22.8%, the inhibition at 5 min, 1 µM [23] was 10.6% and the cytotoxicity at 72 h, 100 µM [24] was 6.3%. It also gave an Activity [25] of 29.9%, a cytotoxicity at 72 h, 30 µM [26] of 13.1% and a cytotoxicity at 72 h, 100 µM [27] of 18.7%. The Activity [28] was -0.5%, the inhibition at 5 min, 10 µM [29] was 13.3% and the Activity [30] was 20.3%.
